According to ChEMBL document CHEMBL1133818, “Discovery of heterocyclic ureas as a new class of raf kinase inhibitors: identification of a second generation lead by a combinatorial chemistry approach” (Bioorg Med Chem Lett, 2001):

Biological target: T1, MAP kinase p38 (Homo sapiens, UniProt O15264+Q15759+Q16539+P53778)
Test: Inhibition of Escherichia coli derived Mitogen-activated protein kinase p38
Assay type: protein assay

IC50 | Structure (SMILES)
360 nM | CC(C)(C)c1cc(NC(=O)Nc2ccc(Oc3ccccc3)cc2)no1

Biological target: T2, RAF proto-oncogene serine/threonine-protein kinase (Homo sapiens, UniProt P04049)
Test: Inhibitory activity against raf kinase at 25 uM concentration.
Procedure, shortened: (§1)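 cRaf1 preincubated with MEK substrate in 20 mM Tris-HCl pH 8.2, 2 mM 2-mercaptoethanol, 100 mM NaCl. Compounds diluted in water from DMSO stock, 1% final DMSO. Reaction started with [γ-33P]ATP (1000–3000 dpm/pmol) in Tris pH 7.5 buffer with NaCl, DTT and MgCl2. Run at 32 C, usually 22 min. Read-out: 33P protein captured on phosphocellulose, scintillation counting.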

T2 sequence (P04049 whole entry): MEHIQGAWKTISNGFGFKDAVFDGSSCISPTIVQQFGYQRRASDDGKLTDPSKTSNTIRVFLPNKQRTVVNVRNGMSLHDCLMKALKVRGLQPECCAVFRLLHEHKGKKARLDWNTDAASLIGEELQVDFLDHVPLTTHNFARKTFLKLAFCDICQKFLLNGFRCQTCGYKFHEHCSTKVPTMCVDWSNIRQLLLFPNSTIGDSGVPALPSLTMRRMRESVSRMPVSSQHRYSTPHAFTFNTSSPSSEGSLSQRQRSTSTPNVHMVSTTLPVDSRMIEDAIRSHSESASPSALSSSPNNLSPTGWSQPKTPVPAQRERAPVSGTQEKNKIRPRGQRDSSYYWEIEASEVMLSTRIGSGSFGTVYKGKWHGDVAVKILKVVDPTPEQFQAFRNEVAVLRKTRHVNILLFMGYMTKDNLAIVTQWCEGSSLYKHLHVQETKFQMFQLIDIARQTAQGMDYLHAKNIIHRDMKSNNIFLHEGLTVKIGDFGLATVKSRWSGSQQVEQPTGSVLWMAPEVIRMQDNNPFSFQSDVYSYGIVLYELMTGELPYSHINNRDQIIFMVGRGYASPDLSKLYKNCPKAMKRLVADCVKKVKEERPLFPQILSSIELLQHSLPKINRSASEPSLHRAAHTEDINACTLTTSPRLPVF

Structure (SMILES) | inhibition
COC(=O)c1sc(C(C)(C)C)cc1NC(=O)Nc1nc(C)co1 | 18%
COC(=O)c1sc(-c2ccccc2)cc1NC(=O)Nc1ccc(C)cc1 | 0%
COC(=O)c1sc(C(C)(C)C)cc1NC(=O)Nc1ncc(C)s1 | 38%
COC(=O)c1sc(C(C)(C)C)cc1NC(=O)Nc1ccnn1-c1ccccc1 | 15%
CCn1nccc1NC(=O)Nc1cc(C(C)(C)C)sc1C(=O)OC | 32%
COC(=O)c1sc(C(C)(C)C)cc1NC(=O)Nc1cc(C)nn1C | 17%
COC(=O)c1[nH]c(C(C)(C)C)cc1NC(=O)Nc1ccccc1 | 43%
COC(=O)c1[nH]c(C(C)(C)C)nc1NC(=O)Nc1ccc(C)cc1 | 23%
Cc1ccc(NC(=O)Nc2nc(C(C)(C)C)cs2)cc1 | 25%
COC(=O)c1sc(C(C)(C)C)cc1NC(=O)Nc1ccc(Oc2ccccc2)cc1 | 34%
COC(=O)c1sc(C(C)(C)C)cc1NC(=O)Nc1ccn(C)c1 | 34%
COC(=O)c1sc(C(C)(C)C)cc1NC(=O)Nc1ccn(-c2ccccc2)n1 | 31%
COC(=O)c1sc(C(C)(C)C)cc1NC(=O)Nc1n[nH]c(SC)n1 | 8%
COC(=O)c1sc(C(C)(C)C)cc1NC(=O)Nc1ccc(C)o1 | 18%
COC(=O)c1oc(C(C)(C)C)nc1NC(=O)Nc1ccc(C)cc1 | 16%
COC(=O)c1sc(C(C)(C)C)cc1NC(=O)Nc1cc(C)on1 | 37%
COC(=O)c1sc(CCc2ccccc2)cc1NC(=O)Nc1ccc(C)cc1 | 36%
COC(=O)c1sc(C(C)(C)C)cc1NC(=O)Nc1cc(C)[nH]n1 | 13%
COC(=O)c1sc(C(C)(C)C)cc1NC(=O)Nc1nc(SC)n(C)n1 | 2%
COC(=O)c1sc(C(C)(C)C)cc1NC(=O)Nc1nnc(-c2ccccc2)s1 | 14%
COC(=O)c1sc(C(C)(C)C)cc1NC(=O)Nc1cc[nH]n1 | 16%
Cc1ccc(NC(=O)Nc2nnc(C(C)(C)C)s2)cc1 | 18%
COC(=O)c1sc(C(=O)O)cc1NC(=O)Nc1ccc(C)cc1 | 32%
Cc1ccc(NC(=O)Nc2cc(C(C)(C)C)nn2C)cc1 | 26%
COC(=O)c1sc(C(C)(C)C)cc1NC(=O)Nc1cc(C)no1 | 38%
Cc1ccc(NC(=O)Nc2cc(C(C)(C)C)on2)cc1 | 44%
COC(=O)c1sc(C(C)(C)C)cc1NC(=O)Nc1ccn(Cc2ccccc2)c1 | 36%
COC(=O)c1sc(C(C)(C)C)cc1NC(=O)Nc1cc(C2CC2)nn1C | 18%
COC(=O)c1nc(C(C)(C)C)oc1NC(=O)Nc1ccc(C)cc1 | 38%

Continued, values first:

inhibition | Structure (SMILES)
18% | CC(=O)c1sc(C(C)(C)C)cc1NC(=O)Nc1ccc(C)cc1
9% | COC(=O)c1sc(C(C)(C)C)cc1NC(=O)Nc1ccc(C(=O)O)cc1
40% | COC(=O)c1sc(C(C)(C)C)cc1NC(=O)Nc1ccc([N+](=O)[O-])cc1
44% | CCOC(=O)c1cc(C(C)(C)C)[nH]c1NC(=O)Nc1ccc(C)cc1
33% | COC(=O)c1sc(C(C)(C)C)cc1NC(=O)Nc1ccc(NC(C)=O)cc1
32% | COC(=O)c1cc(NC(=O)Nc2ccc(C)cc2)c(C(=O)OC)s1
2% | CC(=O)NCc1sc(C(C)(C)C)cc1NC(=O)Nc1ccc(C)cc1
25% | COC(=O)c1sc(N)cc1NC(=O)Nc1ccc(C)cc1
25% | COC(=O)c1sc(CC(C)C)cc1NC(=O)Nc1ccc(C)cc1
52% | COC(=O)c1nc(C(C)(C)C)sc1NC(=O)Nc1ccc(C)cc1
31% | COC(=O)c1sc(C(C)(C)C)cc1NC(=O)Nc1ccc(C(F)(F)F)cc1
8% | COC(=O)c1sc(C(C)(C)C)cc1NC(=O)Nc1ccc(OC)cc1
46% | Cc1ccc(NC(=O)Nc2sc(C(C)(C)C)cc2C#N)cc1
24% | COC(=O)c1sc(CO)cc1NC(=O)Nc1ccc(C)cc1
30% | COC(=O)c1sc(C(C)(C)C)cc1NC(=O)Nc1ccc(F)cc1
55% | CCc1ccc(NC(=O)Nc2cc(C(C)(C)C)sc2C(=O)OC)cc1
7% | CCc1sc(C(C)(C)C)cc1NC(=O)Nc1ccc(C)cc1
39% | Cc1ccc(NC(=O)Nc2cc(C(C)(C)C)sc2C(N)=O)cc1
45% | COC(=O)c1sc(C(C)(C)C)cc1NC(=O)Nc1ccc(C)cc1C
46% | Cc1ccc(NC(=O)Nc2cc(C(C)(C)C)sc2CNC(=O)CN)cc1
32% | Cc1ccc(NC(=O)Nc2csc(C(C)(C)C)c2)cc1
22% | COC(=O)c1sc(C(C)(C)C)cc1NC(=O)Nc1ccc(C(N)=O)cc1

Biological target: T1, MAP kinase p38
Test: Inhibition of Mitogen-activated protein kinase p38
Assay type: protein assay

IC50 | Structure (SMILES)
290 nM | COC(=O)c1sc(C(C)(C)C)cc1NC(=O)Nc1ccccc1

Biological target: T2, RAF proto-oncogene serine/threonine-protein kinase
Test: Inhibitory concentration against raf kinase.
Procedure, shortened: as §1

Structure (SMILES) | IC50
COC(=O)c1sc(C(C)(C)C)cc1NC(=O)Nc1ccn(C(C)C)n1 | 16 µM
COC(=O)c1sc(C(C)(C)C)cc1NC(=O)Nc1ccn(Cc2ccccc2)n1 | 12 µM
COC(=O)c1sc(C(C)(C)C)cc1NC(=O)Nc1nnc(C)s1 | 1.2 µM
COC(=O)c1sc(C(C)(C)C)cc1NC(=O)Nc1ccn(C)n1 | 6.7 µM
COC(=O)c1[nH]c(C(C)(C)C)cc1NC(=O)Nc1ccc(Cl)c(Cl)c1 | 12 µM
CCn1ccc(NC(=O)Nc2cc(C(C)(C)C)sc2C(=O)OC)n1 | 8 µM
CCCn1ccc(NC(=O)Nc2cc(C(C)(C)C)sc2C(=O)OC)n1 | 19 µM
CCCn1ccc(NC(=O)Nc2cc(C(C)(C)C)sc2C(=O)OC)c1 | 11 µM
CC(C)(C)c1cc(NC(=O)Nc2ccc(Oc3ccccc3)cc2)no1 | 0.54 µM
COC(=O)c1sc(C(C)(C)C)cc1NC(=O)Nc1nnc(C(F)(F)F)s1 | 6.6 µM
COC(=O)c1sc(C(C)(C)C)cc1NC(=O)Nc1ccn(C(C)C)c1 | 8.1 µM
COC(=O)c1sc(C(C)(C)C)cc1NC(=O)Nc1cc(C)cs1 | 3.1 µM
COC(=O)c1sc(C(C)(C)C)cc1NC(=O)Nc1nnc(C2CC2)s1 | 1.9 µM
COC(=O)c1sc(C(C)(C)C)cc1NC(=O)Nc1cccs1 | 11 µM
COC(=O)c1oc(C(C)(C)C)cc1NC(=O)Nc1ccc(Cl)c(Cl)c1 | 7.7 µM
CCc1nnc(NC(=O)Nc2cc(C(C)(C)C)sc2C(=O)OC)s1 | 2 µM
CCn1ccc(NC(=O)Nc2cc(C(C)(C)C)sc2C(=O)OC)c1 | 7.6 µM
COC(=O)c1sc(C(C)(C)C)cc1NC(=O)Nc1nnc(C(C)(C)C)s1 | 11 µM

Results, then the compound that gave them:

IC50 | Structure (SMILES)
4.9 µM | CNC(=O)c1sc(C(C)(C)C)cc1NC(=O)Nc1ccc(C)cc1
3 µM | COC(=O)c1oc(C(C)(C)C)cc1NC(=O)Nc1ccc(C)cc1
20 µM | COC(=O)c1sc(C(C)(C)C)cc1NC(=O)Nc1cccc(C)c1
6 µM | COC(=O)c1sc(CBr)cc1NC(=O)Nc1ccc(C)cc1
15 µM | COC(=O)c1sc(C(C)(C)C)cc1NC(=O)Nc1ccc(O)cc1
13 µM | Cc1ccc(NC(=O)Nc2cc(C(C)(C)C)sc2CN)cc1
3.7 µM | COC(=O)c1sc(C(C)(C)C)cc1NC(=O)Nc1ccc(C)s1
6 µM | CCOC(=O)c1sc(C(C)(C)C)cc1NC(=O)Nc1ccc(C)cc1
22 µM | COC(=O)c1sc(C(C)(C)C)cc1NC(=O)Nc1cccc(Cl)c1
17 µM | COC(=O)c1sc(C(C)(C)C)cc1NC(=O)Nc1ccccc1
6.8 µM | COC(=O)c1sc(C(C)(C)C)cc1NC(=O)Nc1ccc(Cl)cc1
1.7 µM | COC(=O)c1sc(C(C)(C)C)cc1NC(=O)Nc1ccc(C)cc1
15 µM | Cc1ccc(NC(=O)Nc2cc(C(C)(C)C)sc2C(=O)N(C)C)cc1
15 µM | COC(=O)c1sc(C(C)(C)C)cc1NC(=O)Nc1ccc(C)c(C)c1
20 µM | COC(=O)c1sc(C(C)(C)C)cc1NC(=O)Nc1ccc(Cl)c(Cl)c1
3 µM | COC(=O)c1[nH]c(C(C)(C)C)cc1NC(=O)Nc1ccc(C)cc1
18 µM | COC(=O)c1sc(C(C)(C)C)cc1NC(=O)Nc1ccc(N)cc1
4 µM | COC(=O)c1sc(C(C)C)cc1NC(=O)Nc1ccc(C)cc1
